Source: PubChem BioAssay
IDH1 mut inh – IDH1 R132H (human) inhibition. O75874. hit rate 0.18% among 70,000. AID 624101. inhibition, % at 10 µM. IDH1 R132H reductase, diaphorase/resazurin fluorescence, 60 min; in the data active = inhibition above about 34%; inconclusive = no clear call, values can overlap the other calls; inactive = below about 11%
Target sequence (O75874 whole entry R132H): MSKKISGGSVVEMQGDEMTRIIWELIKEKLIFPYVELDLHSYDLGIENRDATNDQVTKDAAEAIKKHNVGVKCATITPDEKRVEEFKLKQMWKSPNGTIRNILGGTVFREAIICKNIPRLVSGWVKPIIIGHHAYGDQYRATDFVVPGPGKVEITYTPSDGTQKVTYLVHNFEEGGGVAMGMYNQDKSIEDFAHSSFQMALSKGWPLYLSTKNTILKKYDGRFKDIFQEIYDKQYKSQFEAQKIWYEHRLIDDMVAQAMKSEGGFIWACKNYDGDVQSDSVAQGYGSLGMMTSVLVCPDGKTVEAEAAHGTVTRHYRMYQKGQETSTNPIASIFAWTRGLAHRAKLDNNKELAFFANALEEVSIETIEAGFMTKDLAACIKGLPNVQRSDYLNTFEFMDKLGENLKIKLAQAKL
GASC1 inh – KDM4C (human) demethylase inhibition. Q9H3R0. inhibition, % at 12.5 µM. GST-KDM4C 2-372, H3K9me3 peptide, LANCE TR-FRET. hit rate 0.15% among 96,000. AID 720574;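 active = mean replicate inhibition above about 25%, with at least 55% of replicates also reaching it, limit read from the data, passing the limit was not always enough; inconclusive = only one of those two conditions met; inactive = neither condition met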
Target sequence (Q9H3R0 2-372 limits assumed): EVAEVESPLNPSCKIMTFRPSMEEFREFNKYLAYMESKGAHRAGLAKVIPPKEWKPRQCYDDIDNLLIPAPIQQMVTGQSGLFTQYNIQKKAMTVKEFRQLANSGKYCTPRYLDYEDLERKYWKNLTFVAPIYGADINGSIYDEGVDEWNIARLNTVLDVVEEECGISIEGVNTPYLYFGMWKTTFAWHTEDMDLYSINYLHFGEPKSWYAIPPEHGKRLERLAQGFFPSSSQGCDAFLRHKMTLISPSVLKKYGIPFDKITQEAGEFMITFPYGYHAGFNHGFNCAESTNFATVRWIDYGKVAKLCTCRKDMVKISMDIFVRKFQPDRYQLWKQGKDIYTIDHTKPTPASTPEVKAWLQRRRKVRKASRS
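Test system: N-terminal GST-fused human GASC-1 (KDM4C) fragment, residues 2-372; quantity: GASC-1 enzyme at 10 nM final in reaction; dosing: single dose; schedule: 30 min demethylation and 1 h detection at room temperature; signal: LANCE TR-FRET, excitation 340 nm, emissions 618 and 671 nm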
T cruzi growth-1 – inhibitors of T. cruzi proliferation; AID 624255; hit rate 5.9% among 77,000; inhibition, % at 8.34 µM; T. cruzi beta-gal in NIH3T3, GalScreen luminescence, 90 h;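 active = mean inhibition above about 93%, with at least 55% of replicates each passing it, limit read from the data, passing the limit was not always enough; inconclusive = only one of those two conditions holds; inactive = neither condition holds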
T cruzi growth-2 – Trypanosoma cruzi proliferation inhibition | shares compounds with T cruzi growth-1 | T. cruzi beta-gal in NIH3T3, GalScreen luminescence, 90 h | inhibition, % at 8.35 µM | hit rate 72% among 5,600;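 active = mean replicate inhibition above about 95% and at least 55% of replicates individually reaching it, limit read from the data; inconclusive = only one of the two criteria is met; inactive = neither criterion is met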
T cruzi growth-3 – Trypanosoma cruzi proliferation inhibition | shares compounds with T cruzi growth-1 | T. cruzi beta-gal in NIH3T3, GalScreen luminescence, 90 h | inhibition, % at 2.09 µM | hit rate 21% among 5,600 | AID 651740;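 active = mean inhibition above about 95%, with at least 55% of replicates also reaching it, limit read from the data; inconclusive = meets just one of the two conditions; inactive = meets neither condition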
3T3 cytotox – kills mouse NIH/3T3 fibroblasts. hit rate 14% among 5,600. NIH/3T3 viability, CellTiter-Glo ATP luminescence, 90 h. cytotoxicity (signal decrease), % at 8.35 µM. shares compounds with T cruzi growth-1;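 active = mean signal decrease across replicates above about 35% based on untreated-well scatter, with enough replicates individually passing, limit read from the data; inconclusive = no rule stated though some were filed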
NIH3T3 tox 2 – NIH/3T3 (mouse) viability loss; shares compounds with T cruzi growth-1; inhibition, % at 24.9 µM; NIH/3T3 viability, CellTiter-Glo ATP luminescence, 90 h; hit rate 56% among 5,600;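 active = mean loss of cell viability signal at or above a set limit, and enough replicates individually reaching it; inconclusive = meets only the mean limit or only the replicate share; inactive = meets neither condition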
Numbers stand for hits; 0 = inactive; ? = inconclusive; - = no result shown. Shown is part of a subset that was picked to be rich in hits.

SMILES | IDH1 mut inh | GASC1 inh | T cruzi growth-1 | T cruzi growth-2 | T cruzi growth-3 | 3T3 cytotox | NIH3T3 tox 2
COc1cccc(-c2ccc([C@H]3[C@@H](CO)N4CCCCN(C(=O)Cc5ccncc5)C[C@@H]34)cc2)c1 | - | 0 | 111 | 110 | 0 | 0 | 0
O=C(Cc1ccccc1)N1CCCCN2[C@H](CO)[C@@H](c3ccc(C#Cc4ccccc4)cc3)[C@H]2C1 | - | 0 | 118 | 97 | 0 | 58 | 105
O=C(Cc1ccccc1)N1CCCCN2[C@H](CO)[C@H](c3ccc(-c4ccccc4)cc3)[C@@H]2C1 | - | 0 | 0 | - | - | - | -
O=C(Cc1cccnc1)N1CCCCN2[C@@H](CO)[C@@H](c3ccc(C#CC4CC4)cc3)[C@@H]2C1 | - | - | 0 | - | - | - | -
C=CC1CN2CCC1CC2C(OC(=O)c1ccco1)c1ccnc2ccccc12 (stereo unspecified) | 0 | - | - | - | - | - | -
O=C(Cc1ccncc1)N1CCCCN2[C@@H](CO)[C@@H](c3ccc(C#Cc4ccccc4F)cc3)[C@@H]2C1 | - | 0 | 0 | - | - | - | -
CC[C@H]1CN2CCc3cc(OC)c(OC)cc3[C@@H]2C[C@@H]1C[C@H]1NCCc2cc(O)c(OC)cc21 | 0 | - | - | - | - | - | -
Cc1ccccc1-c1ccc([C@H]2[C@@H](CO)N3CCCCN(C(=O)Cc4ccccn4)C[C@@H]23)cc1 | - | 0 | 102.8 | 96.5 | 0 | 0 | ?
CCCCC/C=C/C/C=C/C/C=C/C/C=C/CCCC(=O)NCCCC(=O)O | 0 | - | - | - | - | - | -
O=C(CCl)c1cc(Br)c(Br)s1 | 0 | - | - | - | - | - | -
COc1ccc(C#Cc2ccc([C@@H]3[C@@H](CO)N4CCCCN(C(=O)Cc5cccnc5)C[C@H]34)cc2)cc1 | - | 0 | 100 | 106 | 0 | 0 | 105
COc1ccc(-c2ccc([C@@H]3[C@H](CO)N4CCCCN(C(=O)Cc5ccccc5)C[C@@H]34)cc2)cc1 | - | 0 | 98.7 | 104.3 | 0 | 0 | 105.6
N#Cc1ccc(-c2ccc([C@@H]3[C@H](CO)N4CCCCN(C(=O)Cc5ccccc5)C[C@@H]34)cc2)cc1 | - | 0 | 0 | - | - | - | -
N#Cc1ccc(-c2ccc([C@@H]3[C@H]4CN(C(=O)Cc5ccccc5)CCCCN4[C@H]3CO)cc2)cc1 | - | 0 | 0 | - | - | - | -
COc1cccc(-c2ccc([C@@H]3[C@@H](CO)N4CCCCN(C(=O)Cc5ccncc5)C[C@H]34)cc2)c1 | - | 0 | 114 | 102 | 0 | 0 | 38
O=C(Cc1ccccc1)N1CCCCN2[C@H](CO)[C@@H](c3ccc(C#Cc4ccccc4)cc3)[C@@H]2C1 | - | 0 | 106 | 100 | 0 | 0 | 106
COc1ccc(-c2ccc([C@H]3[C@H]4CN(C(=O)Cc5ccncc5)CCCCN4[C@H]3CO)cc2)cc1 | - | 0 | 0 | - | - | - | -
O=C(Cc1cccnc1)N1CCCCN2[C@H](CO)[C@@H](c3ccc(C#CC4CC4)cc3)[C@H]2C1 | - | - | 0 | - | - | - | -
COc1cccc(-c2ccc([C@@H]3[C@H](CO)N4CCCCN(C(=O)Cc5ccncc5)C[C@@H]34)cc2)c1 | - | 0 | ? | 0 | 0 | 0 | 35
Cc1ccnc(NC(c2ccccc2[N+](=O)[O-])c2ccc3ccc(C)nc3c2O)c1 (stereo unspecified) | 0 | - | - | - | - | - | -
CC(C(=O)Nc1ccc(Cl)cc1C(=O)c1ccccc1)N1C(=O)C2C3C=CC(C3)C2C1=O (stereo unspecified) | 0 | - | - | - | - | - | -
COc1cccc(-c2ccc([C@@H]3[C@@H](CO)N4CCCCN(C(=O)Cc5ccncc5)C[C@@H]34)cc2)c1 | - | 0 | 0 | - | - | - | -
CN1Cc2c(ccc3c2OCO3)[C@@H]2[C@H]1c1cc3c(cc1C[C@@H]2O)OCO3 | 0 | - | - | - | - | - | -
O=C(Cc1ccccc1)N1CCCCN2[C@@H](CO)[C@@H](c3ccc(-c4ccccc4)cc3)[C@@H]2C1 | - | 0 | ? | 104.0 | 0 | 0 | 104.6
O=C(Cc1ccncc1)N1CCCCN2[C@H](CO)[C@H](c3ccc(C#Cc4ccccc4F)cc3)[C@H]2C1 | - | 0 | ? | 104 | 0 | 0 | 103
SMILES | IDH1 mut inh | GASC1 inh | T cruzi growth-1 | T cruzi growth-2 | T cruzi growth-3 | 3T3 cytotox | NIH3T3 tox 2
C/C=C/c1ccc([C@H]2[C@@H](CO)N3CCCCN(C(=O)Cc4ccncc4)C[C@H]23)cc1 | - | 0 | 0 | - | - | - | -
C#CCN1C(C)=C(C(=O)CCO)C(c2cccc(-n3oo3)c2)C(C(=O)OC)=C1C (stereo unspecified) | 0 | - | - | - | - | - | -
O=C(Cc1cccnc1)N1CCCCN2[C@H](CO)[C@H](c3ccc(/C=C/c4ccccc4)cc3)[C@H]2C1 | - | 0 | 0 | - | - | - | -
COc1ccc(CCNCc2cc(Cl)cc(Cl)c2OC)cc1OC | 0 | - | - | - | - | - | -
CC(=O)c1c(C)n(Cc2ccccc2)c2c(Cl)c(Cl)c(Cl)c(OCC(=O)O)c12 | 0 | - | - | - | - | - | -
O=C1/C(=C/c2ccccc2)C[C@@]2(O)C3Cc4ccc(O)c5c4[C@@]2(CCN3CC2CC2)[C@H]1O5 | 0 | - | - | - | - | - | -
COc1ccc(-c2ccc([C@@H]3[C@@H](CO)N4CCCCN(C(=O)Cc5ccncc5)C[C@H]34)cc2)cc1 | - | 0 | 0 | - | - | - | -
C[C@H](CO)N1C[C@H](C)[C@@H](CN(C)C(=O)Oc2cccc3ccccc23)OCc2cn(nn2)CCCC1=O | - | 0 | 0 | - | - | - | -
O=C1Nc2cc(Cl)c(Cl)cc2N2CCNCC12 (stereo unspecified) | 0 | - | - | - | - | - | -
COc1ccc(C#Cc2ccc([C@@H]3[C@H](CO)N4CCCCN(C(=O)Cc5ccncc5)C[C@@H]34)cc2)cc1 | - | 0 | 111.8 | 103.2 | 0 | 0 | 104.4
COC(=O)[C@@]12C(=O)C(C)C(=O)[C@]1(C)C(C)=C[C@H]1[C@]3(C=O)CC[C@H](OC(C)=O)C(C)(C)[C@H]3CC[C@@]12C (stereo partly specified) | 0 | - | - | - | - | - | -
CC1C/C=C/C2C3OC3(C)C(C)C3C(Cc4ccccc4)NC(=O)C23OC(=O)O/C=C/C(C)(O)C1=O (stereo unspecified) | 0 | - | - | - | - | - | -
CCN1C[C@]2(COC)CC[C@H](O)[C@]34C1[C@H](C[C@H]23)[C@@]1(O)C[C@H](OC)[C@H]2C[C@@H]4[C@@H]1[C@H]2OC(C)=O | 0 | - | - | - | - | - | -
O=C(Cc1ccccn1)N1CCCCN2[C@H](CO)[C@H](c3ccc(-c4ccccc4)cc3)[C@@H]2C1 | - | 0 | ? | 102.8 | 0 | 0 | 0
O=C(Cc1ccccn1)N1CCCCN2[C@H](C1)[C@@H](c1ccc(-c3ccccc3F)cc1)[C@@H]2CO | - | 0 | 0 | - | - | - | -
Cc1cc(C(F)F)n2nc(C(=O)Nc3ccc4c(C(F)(F)F)cc(=O)oc4c3)nc2n1 | 0 | - | - | - | - | - | -
C=CCN1CC[C@]2(C)c3cc(O)ccc3CC1[C@@H]2C | 0 | - | - | - | - | - | -
CNCC(O)c1ccc(O)c(OC)c1 (stereo unspecified) | 0 | - | - | - | - | - | -
Cc1ccccc1-c1ccc([C@@H]2[C@H]3CN(C(=O)Cc4ccccn4)CCCCN3[C@H]2CO)cc1 | - | 0 | 98.7 | 0 | 0 | 0 | 0
